pIC50, pKi: −log10 of the molar value.
Assays:
PC-3 = experiment: Growth inhibition in human PC3 cell line; assay type: functional, cell-based
Summary of the method: (§1)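 Human cancer cells (MDA-MB-231 (2LMP) breast line; PC-3 prostate line) exposed to compound for 4 days across a concentration series spanning 0.01–100 μM. Growth read by WST assay; IC50 taken from the dose-response curve.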

MDA-MB-231 = experiment: Growth inhibition in human MDA-MB-231 cell line; assay type: functional, cell-based; summary of the method: as §1
[1] = target: E3 ubiquitin-protein ligase XIAP (Homo sapiens, UniProt P98170); experiment: Binding affinity to recombinant XIAP BIR3 by FP assay
Summary of the method: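 Competitive fluorescence-polarization assay on the XIAP BIR3 domain; binding expressed as Ki.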

Sequence of E3 ubiquitin-protein ligase XIAP (P98170 whole entry, the tested form may be a part): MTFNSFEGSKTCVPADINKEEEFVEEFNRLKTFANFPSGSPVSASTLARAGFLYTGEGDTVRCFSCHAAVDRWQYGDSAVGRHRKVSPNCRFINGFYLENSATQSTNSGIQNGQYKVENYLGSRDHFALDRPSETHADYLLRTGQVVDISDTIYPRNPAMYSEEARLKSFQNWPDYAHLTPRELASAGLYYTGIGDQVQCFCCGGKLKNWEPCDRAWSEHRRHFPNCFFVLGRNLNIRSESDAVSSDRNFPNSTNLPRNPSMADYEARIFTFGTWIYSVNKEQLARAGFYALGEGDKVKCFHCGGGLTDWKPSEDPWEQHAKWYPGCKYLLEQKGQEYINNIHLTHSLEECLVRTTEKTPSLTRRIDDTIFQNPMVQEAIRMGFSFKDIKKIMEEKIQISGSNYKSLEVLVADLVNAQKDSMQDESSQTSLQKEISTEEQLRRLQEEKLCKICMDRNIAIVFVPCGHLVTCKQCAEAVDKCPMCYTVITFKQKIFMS

Compound | pIC50 (PC-3) | pIC50 (MDA-MB-231) | pKi [1]
Cc1cccc(CCc2cccc(CCC3=C(O)C(=O)C=C(O)C3=O)c2)c1 | 5.26 | 5.30 | –
O=C1C=C(O)C(=O)C(CCCCc2ccccc2)=C1O | – | – | 5.89
O=C1C=C(O)C(=O)C(CCc2ccccc2)=C1O | – | – | 6.15
CCC1=C(O)C(=O)C=C(O)C1=O | – | – | 4.98
CCCCc1cccc(CCC2=C(O)C(=O)C=C(O)C2=O)c1 | – | – | 6.32
CCCCCCCCCCCC1=C(O)C(=O)C=C(O)C1=O [EMBELIN] | – | – | 6.40

From ChEMBL document CHEMBL1139728, “Design, synthesis, and characterization of new embelin derivatives as potent inhibitors of X-linked inhibitor of apoptosis protein” (Bioorg Med Chem Lett, 2006)
